Results on twelve compounds are retold here after ChEMBL document CHEMBL5055634 (J Med Chem, 2021).

In test [1] the test system is Pseudomonas aeruginosa. As to the kind of experiment: Antimicrobial activity against Pseudomonas aeruginosa PA01 assessed as inhibition of microbial growth measured after 24 hrs by broth dilution method. Format: functional. The note with it: PAO1. The method in brief: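 Broth dilution MIC against P. aeruginosa PAO1. Overnight LB cultures (37 °C, 200 rpm) diluted 100-fold to 10^7 CFU/mL. Two-fold dilution series from 200 to 0.1 μg/mL, 24 h at 37 °C. MIC taken as the lowest concentration with no detectable turbidity. Run at least three times.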
For orientation: Dilution methods test growth across graded concentrations, often in twofold steps.

Test [2] in a line: Induction of NO production aqueous solution assessed as nitrite level at 80 uM measured after 1 hr of white light irradiation by griess reagent based assay. It counts as functional. The method in brief: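 Griess assay. Aqueous compound at 160 μM was mixed 1:1 with Griess reagent, giving 80 μM, in a quartz cuvette. The mix was irradiated with a 300 W tungsten lamp at 40 cm for 15 min, 1 h or 2 h. Absorbance was read at 540 nm and nitrite quantified against a NaNO2 standard curve (5–50 μM).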
(In general: Nitrite, measured by Griess reagent, commonly stands in for NO production.)

Test [3] concerns Pseudomonas aeruginosa PAO1. Put plainly: Binding affinity to Pseudomonas aeruginosa PA01 cell wall at 10 uM incubated for 1 hr in dark. The method in brief:
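Indirect cell-binding assay. Pelleted overnight PAO1 cells were resuspended and diluted 10-fold in PBS, then given compound at 10 μM for 1 h at 37 °C in the dark. After centrifugation, the supernatant visible spectrum (380–700 nm) was compared with the spectrum of each compound alone; a drop in absorbance indicates binding.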

Another test deals with HCT-116. As to the kind of experiment: Antitumour activity against human HCT-116 cells assessed as cell growth inhibition at 0.1 to 75 uM incubated for 72 hrs by MTT assay. Format: functional, cell-based. To be noted: dose 0.1-75 µM. The method in brief: (§1)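 MTT viability assay. Cells were plated at line-specific densities and left to attach 24 h, then exposed 72 h at 37 °C to 0.1–75 μM, eight replicates per concentration, with 0.2% DMSO controls. MTT was added for 3 h at 37 °C, formazan dissolved in DMSO and read at 570 nm. IC50 came from nonlinear regression; mean ± ES of 4/5 independent experiments.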

The test system of test [4] is PC-3. Put plainly: Antitumor activity against human PC-3 cells assessed as cell growth inhibition at 0.1 to 75 uM incubated for 72 hrs by MTT assay. The note with it: dose 0.1-75 µM. It counts as functional, cell-based. Summed up: as §1
Test [5] concerns DU-145. Put plainly: Antitumor activity against human DU-145 cells assessed as cell growth inhibition at 0.1 to 75 uM incubated for 72 hrs by MTT assay. Format: functional, cell-based. To be noted: dose 0.1-75 µM. The method in brief:
as §1
(In general: Tetrazolium assays rely on reduction of a dye to a coloured formazan, in cell work by metabolically active cells.)

Another test deals with MDA-MB-231. Put plainly: Antitumour activity against human MDA-MB-231 cells assessed as cell growth inhibition at 0.1 to 75 uM incubated for 72 hrs by MTT assay. It counts as functional, cell-based. To be noted: dose 0.1-75 µM. The method in brief: as §1
Test [6] concerns PC-3. Put plainly: […] against human PC-3 cells assessed as reduction in cell viability by measuring difference in IC50 pretreated for 24 hrs followed by blue light irradiation for 1 hr further incubated for 48 hrs in drug free medium by MTT assay. Format: functional, cell-based. The method in brief:
(§2)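 Prostate cells were treated for 24 h, irradiated 1 h with white or blue light (dark-kept comparison), then incubated 48 h in drug-free medium.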

The subject of test [7] is DU-145. Put plainly: […] against human DU-145 cells assessed as reduction in cell viability by measuring difference in IC50 pretreated for 24 hrs followed by blue light irradiation for 1 hr further incubated for 48 hrs in drug free medium by MTT assay. Format: functional, cell-based. Summed up: as §2
The subject of test [8] is PC-3. As to the kind of experiment: […] against human PC-3 cells assessed as reduction in cell viability by measuring difference in IC50 pretreated for 24 hrs followed by white light irradiation for 1 hr further incubated for 48 hrs in drug free medium by MTT assay. It counts as functional, cell-based. Summed up: as §2
Test [9] has as its system DU-145. Put plainly: […] against human DU-145 cells assessed as reduction in cell viability by measuring difference in IC50 pretreated for 24 hrs followed by white light irradiation for 1 hr further incubated for 48 hrs in drug free medium by MTT assay. It counts as functional, cell-based. The method in brief:
as §2

Test [10] concerns Pseudomonas aeruginosa. As to the kind of experiment: Photodynamic antimicrobial activity against Pseudomonas aeruginosa PA01 assessed as bacterial eradication at 10 uM incubated for 10 min in dark followed by irradiation with 20J/cm2 light by viability count technique. Format: functional, organism-based. The note with it: PAO1. Summed up: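 Photoinactivation assay. Overnight cultures were diluted in 10 mM phosphate buffer, pH 7.4, to ~10^6 CFU/mL. Compound was added at 10 μM and held 10 min in the dark, then irradiated at 410 ± 10 nm (20 J/cm2); dark controls were not irradiated. Survivors were counted on LB agar after overnight 37 °C incubation and reported as CFU/mL; at least three independent experiments.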

In test [11] the test system is PC-3. Put plainly: Antitumor activity against human PC-3 cells assessed as cell growth inhibition incubated for 72 hrs by MTT assay. Format: functional, cell-based. To be noted: PC-3, 72 h. The method in brief: as §1

Activity calls are given as the source filed them. The rule behind the calls is not given here. A value given as a limit tells only on which side of the number the result lay.

One may read the MIC as the lowest concentration found to suppress growth. Consider `CCn1cc(C(=O)O)c(=O)c2cc(F)c(N3CCN(c4ccc([N+](=O)[O-])c(C(F)(F)F)c4)CC3)cc21`, for which the MIC in the test on Pseudomonas aeruginosa [1] stood at 25 µg/mL. For the same compound, in test [2], the Activity turned out to be 3.1 µM. Further, in test [3], the result was Active.

As to `CCn1cc(C(=O)OC)c(=O)c2cc(F)c(N3CCN(c4ccc([N+](=O)[O-])c(C(F)(F)F)c4)CC3)cc21`, the MIC in the test with Pseudomonas aeruginosa [1] was 25 µg/mL. The outcome in test [3] was Active.

On to `O=C(O)c1cn(C2CC2)c2cc(N3CCN(CCNc4ccc([N+](=O)[O-])c(C(F)(F)F)c4)CC3)c(F)cc2c1=O`, for which the result (with HCT-116; in the test on PC-3 [4]; in the test on DU-145 [5]; in test [3]; in the test on MDA-MB-231) was Active. Besides, the MIC with Pseudomonas aeruginosa [1] is 25 µg/mL. Moreover, the Activity in [2] was determined as 0.5 µM.

In the case of `CCn1cc(C(=O)OC)c(=O)c2cc(F)c(N3CCN(CCCNc4ccc([N+](=O)[O-])c(C(F)(F)F)c4)CC3)cc21`, the MIC with Pseudomonas aeruginosa [1] turned out to be 25 µg/mL. In test [3], the outcome was Active.

Take `CCn1cc(C(=O)O)c(=O)c2cc(F)c(N3CCN(CCNc4ccc([N+](=O)[O-])c(C(F)(F)F)c4)CC3)cc21`: the outcome in the test on PC-3 [6], with DU-145 [7], with PC-3 [8], in the test on DU-145 [9] and in the test with Pseudomonas aeruginosa [10] was inactive. The MIC in the test on Pseudomonas aeruginosa [1] was determined as 25 µg/mL. Besides, the Activity in [2] stood at 0.2 µM. In addition, the result in [3] was Active.

Consider `COC(=O)c1cn(C2CC2)c2cc(N3CCN(CCCNc4ccc([N+](=O)[O-])c(C(F)(F)F)c4)CC3)c(F)cc2c1=O`, for which the result (in the test with HCT-116; in the test on PC-3 [4]; with DU-145 [5]; in test [3]; with MDA-MB-231) was Active. For the same compound, the MIC with Pseudomonas aeruginosa [1] came out at 25 µg/mL.

In the case of `CCn1cc(C(=O)OC)c(=O)c2cc(F)c(N3CCN(CCNc4ccc([N+](=O)[O-])c(C(F)(F)F)c4)CC3)cc21`, the MIC in the test with Pseudomonas aeruginosa [1] is 25 µg/mL. Besides, in test [3], the result was Active.

`CCn1cc(C(=O)O)c(=O)c2cc(F)c(N3CCN(CCCNc4ccc([N+](=O)[O-])c(C(F)(F)F)c4)CC3)cc21`: the MIC in the test on Pseudomonas aeruginosa [1] turned out to be 25 µg/mL. Further, the Activity in [2] is 1.8 µM. In addition, the result in [3] was Active.

For `COC(=O)c1cn(C2CC2)c2cc(N3CCN(c4ccc([N+](=O)[O-])c(C(F)(F)F)c4)CC3)c(F)cc2c1=O`, the result (in the test on HCT-116; in the test on PC-3 [4]; in the test with DU-145 [5]; in test [3]; with MDA-MB-231) was Active. In addition, the MIC in the test with Pseudomonas aeruginosa [1] turned out to be 25 µg/mL.

One may read the IC50 as the concentration at which inhibition is half-maximal. As to `O=C(O)c1cn(C2CC2)c2cc(N3CCN(CCCNc4ccc([N+](=O)[O-])c(C(F)(F)F)c4)CC3)c(F)cc2c1=O`, the result with PC-3 [6], in the test with DU-145 [7], in the test with PC-3 [8] and with DU-145 [9] was inactive. Moreover, the outcome (in the test with HCT-116; with PC-3 [4]; in the test on DU-145 [5]; in test [3]; with MDA-MB-231) was Active. The MIC in the test on Pseudomonas aeruginosa [1] is 25 µg/mL. Moreover, in [2], the Activity turned out to be 6.2 µM. Further, the IC50 with PC-3 [11] is < 3000 nM.

With `O=C(O)c1cn(C2CC2)c2cc(N3CCN(c4ccc([N+](=O)[O-])c(C(F)(F)F)c4)CC3)c(F)cc2c1=O`, the result (with HCT-116; in the test on PC-3 [4]; with DU-145 [5]; in test [3]; with MDA-MB-231) was Active. Besides, the MIC in the test with Pseudomonas aeruginosa [1] was found to be 25 µg/mL. The Activity in test [2] turned out to be 0.6 µM.

`COC(=O)c1cn(C2CC2)c2cc(N3CCN(CCNc4ccc([N+](=O)[O-])c(C(F)(F)F)c4)CC3)c(F)cc2c1=O`: the result (in the test on HCT-116; in the test with PC-3 [4]; in the test on DU-145 [5]; in test [3]; with MDA-MB-231) was Active. The MIC in the test on Pseudomonas aeruginosa [1] was determined as 25 µg/mL.
